ARFGAP1 inh = inhibits rat ARF GTPase activating protein 1. Arfgap1-stimulated ARF1 GTP hydrolysis, GDP FP detection. inhibition, % at 16.5 µM. Q62848. hit rate 0.26% among 360,000;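 active = inhibition above a per-plate limit, mean inhibition of low control wells plus 3 SD, cut at about 25% in these data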;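 note: 0% = DMSO wells with enzyme and 100% = wells lacking Arfgap1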
Target sequence (Q62848 1-136 limits assumed): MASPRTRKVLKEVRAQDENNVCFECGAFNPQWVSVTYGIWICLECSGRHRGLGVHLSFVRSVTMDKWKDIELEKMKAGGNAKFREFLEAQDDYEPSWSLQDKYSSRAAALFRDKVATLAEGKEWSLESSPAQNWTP
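Assay system: purified rat His6-Arfgap1 residues 1-136 (GAP domain); Reagent: human Δ17 ARF1 bound to GTP; Dosing: 16.5 µM single point, 1.26% DMSO; Times: GTP hydrolysis reaction 2 h at 25 °C; Signal: FP, GDP Alexa 633 tracer displaced from anti-GDP antibody, 620/688 nm; Measure: % inhibition from polarization.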
Rtt109 Vps75 = C. albicans Rtt109 histone acetyltransferase inhibition | Q5AAJ8 | purified Rtt109/Vps75, ThioGlo CoA-SH fluorescence, 4 h | inhibition, % at 34.9 µM | hit rate 0.16% among 330,000 | AID 540336;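 active = inhibition of at least 50% in every replicate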
Target sequence (Q5AAJ8 whole entry, looked up): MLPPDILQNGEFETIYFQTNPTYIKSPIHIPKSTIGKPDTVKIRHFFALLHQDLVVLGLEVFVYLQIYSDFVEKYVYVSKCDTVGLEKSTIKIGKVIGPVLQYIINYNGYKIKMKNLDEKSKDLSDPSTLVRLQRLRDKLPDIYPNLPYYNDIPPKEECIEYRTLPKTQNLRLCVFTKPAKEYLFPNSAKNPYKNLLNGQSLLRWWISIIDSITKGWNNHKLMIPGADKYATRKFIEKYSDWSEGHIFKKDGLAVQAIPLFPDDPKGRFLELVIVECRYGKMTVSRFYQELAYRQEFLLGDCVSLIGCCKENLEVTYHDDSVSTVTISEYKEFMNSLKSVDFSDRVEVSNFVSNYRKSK
ASAP1 GAP inh = ASAP1 ArfGAP inhibition. AID 624377. hit rate 0.19% among 360,000. inhibition, % at 16.5 µM. Q9ULH1. ASAP1-stimulated ARF1 GTP hydrolysis, GDP FP detection; in the data active = inhibition above about 25%;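 note: 0% = vehicle with enzyme and substrate and 100% = no enzyme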
Efflux pump inh = inhibitors of Candida antifungal efflux pumps expressed in yeast; S. cerevisiae Candida pump triplex, Nile Red efflux; hit rate 0.44% among 330,000; inhibition, % at 10 µM; AID 485275;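 active = plate passing quality check with inhibition over a set limit, or well fluorescence over plate mean plus 4 SD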;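 note: Nile Red retained in pooled yeast measured as flow cytometry median fluorescence; 0% = buffer negative control and 100% = Enniatin B positive control; higher means more Nile Red kept so more efflux inhibition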
FGF22 binding-1 = binders of recombinant human FGF22 by thermal shift; Q9HCT0; SYPRO orange fluorescence; percent of sucrose octasulfate shift, DMSO zero; activity (Tm shift, normalised), % at 9.99 µM; hit rate 1.5% among 340,000;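 active = mean Tm shift, scaled 0 neutral to 100 positive control, at about 1.3% or above, every replicate too, limit read from the data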
Target sequence (Q9HCT0 whole entry, looked up): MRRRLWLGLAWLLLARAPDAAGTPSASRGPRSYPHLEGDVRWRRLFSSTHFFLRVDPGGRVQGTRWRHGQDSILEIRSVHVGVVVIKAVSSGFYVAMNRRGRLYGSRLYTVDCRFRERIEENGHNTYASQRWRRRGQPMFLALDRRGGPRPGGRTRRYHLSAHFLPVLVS
FGF22 binding-2 = binds human FGF22 shifting its melting temperature; hit rate 2% among 1,000; shares compounds with FGF22 binding-1; recombinant FGF22 thermal shift, SYPRO orange fluorescence; AID 720646; thermal shift activity, °C (ΔTm) at 38 µM;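 active = fitted rise in melting shift crosses a set limit at or below the top valid dose tested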
FGF22 TSA DP = binds human FGF22 shifting its melting temperature; Tm shift (activity), % at 38 µM; Thermal shift assay, SYPRO orange, melting temperature shift; 50 tested, under 10 active; shares compounds with FGF22 binding-1;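 active = compounds whose fitted dose curve of melting temperature shift rises past a set threshold within the tested doses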
SYPRO no-protein = counter-screen for FGF22 binders: compound-only thermal shift, no protein. shares compounds with FGF22 binding-1. compound-only SYPRO orange thermal shift counter-screen. AC50, µM (highest dose often 38 µM). hit rate 2% among 1,000;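 active = rising signal whose fitted curve reaches the 0.54 level within the top valid dose, showing a melting point, actives reach about 13 µM in these data; inactive = the rest, including activity in the opposite direction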; note: value is where the raw curve crosses a fixed level and not half-maximal
* marks the source's active call; other numbers are inactive results; [ ] = another dose, or the depositor's remark. Only some compounds are listed: those with a hit (about 1.9% of all), similar ones and a draw of the others.

How did CS(=O)(=O)N1CCN(S(=O)(=O)c2ccccc2[N+](=O)[O-])CC1 do in these assays?
ARFGAP1 inh: -1.3; Rtt109 Vps75: 1.2; ASAP1 GAP inh: 16.5; Efflux pump inh: 0.1; FGF22 binding-1: 42.4

Results for C[C@@H]1CN([C@@H](C)CO)C(=O)Cc2cc(NS(=O)(=O)c3ccc(Cl)cc3)ccc2O[C@H]1CN(C)S(=O)(=O)c1ccc(F)cc1 ?
FGF22 binding-1: 0.2

How did O=C(C(=O)N1CCC(CNS(=O)(=O)Cc2ccccc2)CC1)c1cccs1 do in these assays?
ARFGAP1 inh: -2.7; ASAP1 GAP inh: -4.6; FGF22 binding-1: 27.0*; FGF22 binding-2: 0.071; SYPRO no-protein: inactive

What do the screens show for `CCCN(C)C[C@@H]1Oc2cc(C#CC(C)(C)O)ccc2S(=O)(=O)N([C@@H](C)CO)C[C@@H]1C`?
FGF22 binding-1: 1.3*; FGF22 binding-2: 0.18[42 µM]; SYPRO no-protein: inactive

Results for CC(C)NC(=O)Nc1ccc2c(c1)C(=O)N([C@H](C)CO)C[C@H](C)[C@@H](CN(C)C(=O)NC(C)C)O2 ?
ARFGAP1 inh: -8.1; Rtt109 Vps75: 0.8; ASAP1 GAP inh: 8.0; FGF22 binding-1: 1.6*; FGF22 binding-2: 0.135; SYPRO no-protein: inactive

What do the screens show for `CC(NC(=O)c1ccc(Cl)cc1)C(=O)NC1=NCCS1` (stereo unspecified)?
ARFGAP1 inh: 7.8; Rtt109 Vps75: 0.5; ASAP1 GAP inh: -3.3; Efflux pump inh: 0.1

Results for CC(=O)Cc1nsc(Nc2ccc(F)cc2)n1 ?
ARFGAP1 inh: 0.5; Rtt109 Vps75: 5.6; ASAP1 GAP inh: 0.6; Efflux pump inh: 0.0; FGF22 binding-1: 0.3

How did CCN(CC)c1ccc(NS(=O)(=O)c2ccc(OC)cc2)cc1 do in these assays?
ARFGAP1 inh: 1.2; Rtt109 Vps75: 2.2; ASAP1 GAP inh: 17.7; Efflux pump inh: -0.1; FGF22 binding-1: 0.0

How did Cn1c(NCCOc2ccccc2Cl)nc2cc(-c3ccc(F)cc3)sc2c1=O do in these assays?
ARFGAP1 inh: -10.7; ASAP1 GAP inh: 4.1; FGF22 binding-1: 0.0

Results for CS(=O)(=O)N1CC(=O)N2[C@H](CO)[C@@H](c3ccc(C#CCc4ccccc4)cc3)[C@H]2C1 ?
FGF22 binding-1: 1.3*; FGF22 binding-2: 0.098; SYPRO no-protein: inactive

How did COC(=O)C[C@H]1CC[C@@H]2[C@@H](COc3ccc(NC(=O)Nc4cccc(C#N)c4)cc3C(=O)N2C)O1 do in these assays?
FGF22 binding-1: 2.0*; FGF22 binding-2: -0.093[42 µM]; FGF22 TSA DP: 0.2; SYPRO no-protein: inactive

What do the screens show for `Nc1ccc(C(=O)N/N=C/c2c[nH]c3ccccc23)cc1`?
ARFGAP1 inh: 4.9; ASAP1 GAP inh: 0.1; Efflux pump inh: -0.1; FGF22 binding-1: 2.7*; FGF22 binding-2: 0.148; FGF22 TSA DP: -0.2; SYPRO no-protein: inactive

Results for COc1ccccc1N1CCN(C(=O)Nc2ccc([N+](=O)[O-])cc2)CC1 ?
ARFGAP1 inh: -1.6; Rtt109 Vps75: 3.4; ASAP1 GAP inh: -10.6; Efflux pump inh: 0.8; FGF22 binding-1: -0.2

Results for O=C(CSc1nc2ccccc2o1)NCC1CCCO1 (stereo unspecified) ?
ARFGAP1 inh: 7.3; Rtt109 Vps75: -2.7; ASAP1 GAP inh: 4.5; Efflux pump inh: -0.1; FGF22 binding-1: 0.1

Results for CN1C(=O)c2cc(NC(=O)c3cccc(F)c3)ccc2OC[C@H]2O[C@@H](CC(=O)NCC3CCCCC3)CC[C@H]21 ?
FGF22 binding-1: 2.3*; FGF22 binding-2: 0.119[42 µM]; SYPRO no-protein: inactive

How did O=c1oc(-c2ccc(O)c(O)c2)cc2cc(O)cc(O)c12 do in these assays?
ARFGAP1 inh: 19.2; Rtt109 Vps75: 9.3; ASAP1 GAP inh: 15.1; Efflux pump inh: -0.2; FGF22 binding-1: 1.5*; FGF22 binding-2: -0.148; SYPRO no-protein: inactive

Results for COc1ccc(S(=O)(=O)N(NC2=NS(=O)(=O)c3ccccc32)C(=O)C(C)C)cc1 ?
ARFGAP1 inh: -8.7; ASAP1 GAP inh: 12.2; Efflux pump inh: 0.0; FGF22 binding-1: 2.6*; FGF22 binding-2: -0.066; SYPRO no-protein: inactive

How did COc1ccc(/C=N/N2C(C)CCCC2C)cc1OC (stereo unspecified) do in these assays?
ARFGAP1 inh: 11.4; Rtt109 Vps75: -12.9; ASAP1 GAP inh: -10.4; Efflux pump inh: -0.1; FGF22 binding-1: 38.2*; FGF22 binding-2: -0.091; SYPRO no-protein: inactive

How did CCOC(=O)c1cc(C)n(Cc2cccc(OC)c2OC)c1C do in these assays?
ARFGAP1 inh: -1.0; Rtt109 Vps75: -2.3; ASAP1 GAP inh: 3.6; Efflux pump inh: 0.3

What do the screens show for `COCC(=O)N(C)C[C@H]1Oc2cc(C#Cc3ccccc3)ccc2S(=O)(=O)N([C@H](C)CO)C[C@H]1C`?
FGF22 binding-1: 6.2*; FGF22 binding-2: 0.1[42 µM]; SYPRO no-protein: inactive

How did CC(=O)Nc1ccc(C(=O)N/N=C/c2cc(Br)cc(Br)c2O)cc1 do in these assays?
ARFGAP1 inh: 1.8; Rtt109 Vps75: 5.1; ASAP1 GAP inh: 11.2; Efflux pump inh: 0.2; FGF22 binding-1: 2.8*; FGF22 binding-2: -0.18; SYPRO no-protein: inactive

How did N#Cc1c(-c2ccccc2)nc(-c2ccncc2)[nH]c1=O do in these assays?
ARFGAP1 inh: -9.3; Rtt109 Vps75: -1.9; ASAP1 GAP inh: 3.6; Efflux pump inh: 0.1; FGF22 binding-1: 1.6*; FGF22 binding-2: 0.136; SYPRO no-protein: inactive

How did C[C@H](O)[C@@H]1C(=O)N2CCc3c([nH]c4c(-c5ccccc5)cccc34)[C@@H]2C[C@@H]1N(C)C(=O)OCc1ccccc1 do in these assays?
ARFGAP1 inh: -4.3; ASAP1 GAP inh: 4.6; FGF22 binding-1: -0.1

Results for COC(=O)C[C@@H]1CC[C@@H]2[C@@H](COc3ccc(NC(=O)c4ccc(F)c(F)c4)cc3C(=O)N2C)O1 ?
FGF22 binding-1: 2.3*; FGF22 binding-2: 0.072; SYPRO no-protein: inactive

What do the screens show for `COc1cc(OC)cc(C(=O)Nc2ccc(S(=O)(=O)Nc3nc(C)cc(C)n3)cc2)c1`?
ARFGAP1 inh: 6.0; Rtt109 Vps75: 2.3; ASAP1 GAP inh: -2.6; Efflux pump inh: -0.2; FGF22 binding-1: 1.4*; FGF22 binding-2: 0.05; SYPRO no-protein: inactive

Results for CCc1nc(SCC(=O)Nc2ccccc2C(=O)OC)n[nH]1 ?
ARFGAP1 inh: 3.0; Rtt109 Vps75: 4.4; ASAP1 GAP inh: -0.8; Efflux pump inh: -0.1

What do the screens show for `NS(=O)(=O)c1ccc(NC(=O)Nc2cccc(Cl)c2)cc1`?
ARFGAP1 inh: 3.1; Rtt109 Vps75: 6.1; ASAP1 GAP inh: 9.0; Efflux pump inh: -0.2; FGF22 binding-1: 2.2*; FGF22 binding-2: -0.043; SYPRO no-protein: inactive

What do the screens show for `O=C(Nc1cccc(-c2cnc3ccccc3n2)c1)c1ccncc1`?
ARFGAP1 inh: -0.6; Rtt109 Vps75: 12.3; ASAP1 GAP inh: 4.8; Efflux pump inh: -0.1; FGF22 binding-1: 1.3*; FGF22 binding-2: 0.065; SYPRO no-protein: inactive

Screens as filed in PubChem BioAssay.
